The test system of data set [1] is Brugia malayi. Nature of the data set: (§1) WHO-TDR: Lymphatic Filariasis. The format is functional, organism-based. In short, it runs like this:
(§2)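 A diverse library of 10,000 compounds from Life Chemicals was screened against Brugia malayi microfilariae in a whole-organism assay. The library had been filtered for drug-likeness and reactive groups. Activity is given as percent inhibition and as IC50.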

In data set [2] the test system is Leishmania infantum. Nature of the data set: WHO-TDR: Leishmaniasis. The note with it: Macrophage. The format is functional, organism-based, Mus musculus. In short, it runs like this:
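Whole-organism screen of a 10,000-compound diverse library from Life Chemicals, filtered for drug-likeness and reactive groups, against intracellular amastigotes of Leishmania infantum MHOM/MA(BE)/67 in murine peritoneal macrophage host cells. The assay followed previously published standard procedures, with a reference drug as positive control. Antiparasitic potency is reported as IC50.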

The test system of data set [3] is Trypanosoma brucei brucei. Put plainly: WHO-TDR: Human African Trypanosomiasis (HAT). The data set is classed as functional, organism-based. The following applies: Squib-427. In outline:
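Whole-organism screen of a 10,000-compound diverse library from Life Chemicals, filtered for drug-likeness and reactive groups, against bloodstream forms of Trypanosoma brucei Squib 427 strain. The assay followed previously published standard procedures, with reference drugs as positive controls. Antiparasitic potency is reported as IC50.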

Data set [4] relates to Brugia malayi. Described as §1. The data set is classed as functional. Also noted: concentration or dose not given beside the values. In outline: as §2
Data set [5] has as its system Plasmodium falciparum K1. Nature of the data set: WHO-TDR: Malaria. The data set is classed as functional, organism-based, Homo sapiens. The note with it: Erythrocyte. In outline:
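Whole-organism screen of a 10,000-compound diverse library from Life Chemicals, filtered for drug-likeness and reactive groups, against intra-erythrocytic Plasmodium falciparum K1 strain in human red blood cells. The assay followed previously published standard procedures, with a reference drug as positive control. Antiplasmodial potency is reported as IC50.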

A short description of data set [6]: WHO-TDR: Cytotoxicity. The format is toxicity, cell-based. The following applies: human, MRC5 cells.
Data set [7] deals with Trypanosoma cruzi. Put plainly: WHO-TDR: Chagas disease. The data set is classed as functional, organism-based, Homo sapiens. The following applies: MRC5. In outline:
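A diverse library of 10,000 compounds from Life Chemicals, filtered for drug-likeness and reactive groups, was screened against intracellular amastigotes of Trypanosoma cruzi Tulahuen CL2 beta-galactosidase strain. The parasites were grown in MRC-5SV2 human lung fibroblast host cells, and a reference drug served as positive control under previously published standard procedures. Antiparasitic potency is given as IC50.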

Data set [8] has as its system Brugia malayi. The data set is described as §1. The data set is classed as functional. Further details: concentration or dose not given beside the values. In outline: as §2
This is another data set of the same source.

The subject of data set [9] is Schistosoma mansoni. Put plainly: WHO-TDR: Schistosomiasis. The data set is classed as functional. Further details: concentration or dose not given beside the values. In outline:
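A diverse library of 10,000 compounds from Life Chemicals, filtered for drug-likeness and reactive groups, was screened against whole larval and/or adult Schistosoma mansoni worms of the Puerto Rican strain. Previously published standard procedures were followed, with a reference drug as positive control. Activity is given as percent inhibition and as IC50.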

Values after ≈ are worked out from the molar mass of the structure shown.

Turning to `COc1cccc(C(=O)Nc2nnc(-c3ccc4c(c3)CCCC4)o2)c1`, the half-inhibitory concentration (IC50) in data set [1] was 2.18 µM; in data set [2] it was 3.31 µg/mL (≈ 9.49 µM); in data set [3], > 11.2 µg/mL; in data set [5], > 10.5 µg/mL; in [6], > 10.5 µg/mL; in data set [7], > 10.5 µg/mL. The “% Inhibition” value came to 50% in data set [4], 100% in data set [8] and 25% in data set [9].

Turning to `CC(=O)Nc1ccc2nc(Nc3nc4ccc(C(C)C)cc4s3)sc2c1`, the IC50 in data set [1] was 5.09 µM; in [2], 4.12 µg/mL (≈ 10.8 µM); in [3], 4.49 µg/mL (≈ 11.7 µM); in [5], 2.19 µg/mL (≈ 5.72 µM); in data set [6], > 11.5 µg/mL; in [7], 2.37 µg/mL (≈ 6.2 µM). For the same compound, the “% Inhibition” value in data set [4] is on record as 25%; in [8], 100%; in [9] it was 0%.

On to `Cc1nc2ccc3nc(Nc4nc5c(F)cccc5s4)sc3c2s1`, for which the concentration for half-maximal inhibition (IC50) in data set [1] was 5.21 µM; in data set [2] it was > 11.2 µg/mL; in data set [3] it was > 11.2 µg/mL; in data set [5], > 11.2 µg/mL; in [6], > 11.2 µg/mL; in data set [7], > 11.2 µg/mL. In addition, the “% Inhibition” value in [4] amounted to 50%; in data set [8], 100%; in data set [9], 0%.

For the compound `CC1CCc2c(sc(Nc3nc4c(F)cccc4s3)c2C(N)=O)C1` (stereo not drawn), the IC50 is 4.99 µM in data set [1]; 3.51 µg/mL (≈ 9.71 µM) in [2]; 2.31 µg/mL (≈ 6.39 µM) in [3]; 2.69 µg/mL (≈ 7.46 µM) in data set [5]; > 10.8 µg/mL in data set [6]; 4.66 µg/mL (≈ 12.9 µM) in data set [7]. For the same compound, the results for the “% Inhibition” value in [4], in data set [8] and in [9] were 25%, 100% and 0%, respectively.

With `CS(=O)(=O)c1ccc2nc(Nc3nc4c(F)cccc4s3)sc2c1`, the concentration for half-maximal inhibition (IC50) in [1] is 4.49 µM; in data set [2], > 11.4 µg/mL; in data set [3] it was > 11.4 µg/mL; in [5], 6.16 µg/mL (≈ 16.2 µM); in [6], > 11.4 µg/mL; in data set [7], > 11.4 µg/mL. Further, the “% Inhibition” value in data set [4] is 25%; in data set [8] it was 100%; in data set [9], 0%.

For `COc1ccc2nc(Nc3nc(-c4ccccn4)cs3)sc2c1`, the half-inhibitory concentration (IC50) was 2.61 µM in [1]; 0.323 µg/mL (≈ 0.949 µM) in data set [2]; < 0.102 µg/mL in data set [3]; 0.312 µg/mL (≈ 0.915 µM) in data set [5]; 0.129 µg/mL (≈ 0.378 µM) in data set [6]; < 0.102 µg/mL in data set [7]. Also, the “% Inhibition” value in data set [4] was found to be 25%; in data set [8] it was 100%; in [9], 0%.

Consider `Cc1cc(C)c2sc(NC(=O)c3nc4ccccc4s3)nc2c1`, for which the IC50 in data set [1] is 2.5 µM; in data set [2], > 10.2 µg/mL; in data set [3] it was > 10.9 µg/mL; in data set [5] it was > 10.2 µg/mL; in data set [6], > 10.2 µg/mL; in [7], > 10.2 µg/mL. For the same compound, the entries for the “% Inhibition” value in data set [4], in [8] and in data set [9] were 25%, 100% and 0%, respectively.

Regarding `CCOc1cccc2sc(Nc3nc4ccc5sc(C)nc5c4s3)nc12`, the IC50 in data set [1] was 4.49 µM; in data set [2] it was > 12 µg/mL; in data set [3], > 12 µg/mL; in [5], > 12 µg/mL; in [6], > 12 µg/mL; in data set [7], > 12 µg/mL. Also, the “% Inhibition” value in data set [4] came out at 50%; in [8], 100%; in data set [9], 0%.

For `Fc1cccc2sc(Nc3nc4c(s3)CCCC4)nc12`, the half-inhibitory concentration (IC50) in data set [1] was 4.36 µM; in [2], > 9.16 µg/mL; in data set [3], > 9.16 µg/mL; in [5], > 9.16 µg/mL; in [6], > 9.16 µg/mL; in data set [7], > 9.16 µg/mL. Also, the “% Inhibition” value in [4] worked out at 50%; in [8], 100%; in data set [9] it was 0%.

With `CCOC(=O)c1sc(Nc2nc3c(F)cccc3s2)nc1C`, the IC50 is 4.99 µM in [1]; 6.9 µg/mL (≈ 20.4 µM) in data set [2]; > 10.1 µg/mL in [3]; > 10.1 µg/mL in [5]; > 10.1 µg/mL in data set [6]; > 10.1 µg/mL in data set [7]. The “% Inhibition” value is given as 50% in data set [4], 100% in data set [8] and 0% in [9].

`CCCCc1ccc(NC(=O)CSc2cn(CC)c3ccccc23)cc1`: the IC50 is 3.54 µM in data set [1]; > 11 µg/mL in data set [2]; 3.56 µg/mL (≈ 9.71 µM) in data set [3]; > 11 µg/mL in [5]; > 11 µg/mL in data set [6]; 2.93 µg/mL (≈ 7.99 µM) in data set [7]. The “% Inhibition” value in data set [4] was found to be 0%; in [8] it was 100%; in data set [9], 0%.

For `COc1cccc2sc(Nc3nc4c(s3)CCCC4)nc12`, the IC50 in data set [1] is 3.44 µM; in [2], > 9.52 µg/mL; in data set [3], 3.81 µg/mL (≈ 12 µM); in data set [5], > 9.52 µg/mL; in [6] it was > 9.52 µg/mL; in [7], > 9.52 µg/mL. Besides, the results for the “% Inhibition” value in data set [4], in data set [8] and in [9] were 50%, 100% and 0%, respectively.

Consider `COc1ccc(NC(=O)c2oc3ccccc3c2NC(=O)c2cccc(Cl)c2)c(OC)c1`, for which the IC50 in [1] is 4.49 µM; in [2], > 13.5 µg/mL; in data set [3], > 13.5 µg/mL; in [5], > 13.5 µg/mL; in [6] it was > 13.5 µg/mL; in [7] it was > 13.5 µg/mL. Further, the entries for the “% Inhibition” value in data set [4], in data set [8] and in data set [9] were 0%, 100% and 25%, respectively.

As to `COc1cccc2sc(Nc3nnc(-c4cccs4)o3)nc12`, the IC50 is 5.09 µM in data set [1]; 3.17 µg/mL (≈ 9.6 µM) in [2]; 0.346 µg/mL (≈ 1.05 µM) in [3]; 1.25 µg/mL (≈ 3.78 µM) in [5]; 1.83 µg/mL (≈ 5.54 µM) in data set [6]; 0.313 µg/mL (≈ 0.947 µM) in data set [7]. The “% Inhibition” value is 50% in [4], 100% in [8] and 0% in data set [9].

As to `CCOC(=O)c1sc(NC(=O)C(C)Sc2ncnc3ccccc23)c(C(=O)OCC)c1C` (stereo not drawn), the IC50 was 4.36 µM in [1]; > 14.2 µg/mL in [2]; > 14.2 µg/mL in [3]; > 14.2 µg/mL in data set [5]; > 14.2 µg/mL in data set [6]; > 14.2 µg/mL in data set [7]. Also, the “% Inhibition” value in data set [4] is 0%; in [8] it was 100%; in data set [9], 0%.

Turning to `Cc1c(Cl)ccc2sc(NC(=O)c3ccc(S(=O)(=O)N4CC(C)CC(C)C4)cc3)nc12` (stereo not drawn), the IC50 in data set [1] was 1.07 µM; in data set [2], 4.64 µg/mL (≈ 9.71 µM); in data set [3], > 15.3 µg/mL; in data set [5], > 14.3 µg/mL; in data set [6] it was > 14.3 µg/mL; in [7] it was > 14.3 µg/mL. The “% Inhibition” value was determined as 80% in data set [4], 100% in [8] and 0% in data set [9].

As for `COc1cccc2sc(Nc3sc4c(c3C(N)=O)CCCC4)nc12`, the half-maximal inhibitory concentration (IC50) is 4.51 µM in data set [1]; 4.55 µg/mL (≈ 12.7 µM) in [2]; 0.947 µg/mL (≈ 2.63 µM) in data set [3]; 4.55 µg/mL (≈ 12.7 µM) in data set [5]; 3.58 µg/mL (≈ 9.95 µM) in data set [6]; 3 µg/mL (≈ 8.35 µM) in data set [7]. In addition, the “% Inhibition” value was 50% in data set [4], 100% in [8] and 12.5% in data set [9].

The values are drawn from ChEMBL document CHEMBL2093137, “WHO-TDR NTD Screening”.
